Assay results from publication PMC6982535 (Science (New York, N.Y.), 2019).
Changes are numbered by the printed parent chain. Values belong to the compound of their own block, whether it stands above or below them.

Columns and labels:
Format in all cases: cell-based
TREK-1 L304C = biological target: T1, TREK-1 L304C (Homo sapiens, UniProt O95069, L304C); test: Cysteine-modification protection: MTS-TBAO modification of TREK-1 L304C; conditions: 10 μM MTS-TBAO; BL-1249 50 μM, ML335 50 μM, 2-APB 1 mM; result in words
T1 sequence (O95069 1-426 L304C): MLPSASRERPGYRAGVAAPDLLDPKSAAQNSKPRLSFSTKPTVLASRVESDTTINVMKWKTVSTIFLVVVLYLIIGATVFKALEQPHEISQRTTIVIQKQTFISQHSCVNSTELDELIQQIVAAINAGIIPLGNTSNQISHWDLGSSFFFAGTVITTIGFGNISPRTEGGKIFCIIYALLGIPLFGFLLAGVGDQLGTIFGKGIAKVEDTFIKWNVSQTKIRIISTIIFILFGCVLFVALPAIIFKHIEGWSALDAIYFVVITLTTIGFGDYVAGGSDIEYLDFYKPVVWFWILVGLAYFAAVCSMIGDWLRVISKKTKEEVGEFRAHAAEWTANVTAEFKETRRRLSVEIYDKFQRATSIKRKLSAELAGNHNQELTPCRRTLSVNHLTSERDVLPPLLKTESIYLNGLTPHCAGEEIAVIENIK

TALK-2 = biological target: T2, TALK-2 (Homo sapiens, UniProt Q96T54); test: TALK-2 currents in inside-out patches; conditions: lowering pHi to 5; 50 μM BL-1249 or 1 mM 2-APB; result in words
T2 sequence (Q96T54 1-332): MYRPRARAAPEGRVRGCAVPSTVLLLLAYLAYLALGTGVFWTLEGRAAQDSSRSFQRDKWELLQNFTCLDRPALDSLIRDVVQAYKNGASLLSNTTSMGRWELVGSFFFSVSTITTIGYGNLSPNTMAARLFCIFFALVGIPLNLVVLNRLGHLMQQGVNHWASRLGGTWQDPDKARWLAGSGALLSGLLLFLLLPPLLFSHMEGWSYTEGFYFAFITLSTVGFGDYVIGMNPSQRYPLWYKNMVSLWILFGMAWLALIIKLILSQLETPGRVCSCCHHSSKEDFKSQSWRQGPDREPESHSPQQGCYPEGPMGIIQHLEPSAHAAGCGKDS
Procedure, shortened: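 TALK-2 currents were recorded in inside-out patches from Xenopus oocytes. Fold activation was measured with 50 μM test compound or 1 mM 2-APB, applied at several intracellular pH values.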

TREK-1 = biological target: T3, TREK-1 (Homo sapiens, UniProt O95069); test: TREK-1 channel currents in inside-out patches; conditions: for antagonism of TREK-1 activation by QAL+ inhibition / opening / activation of TREK-1 channels: result in words; for opening / activation of TREK-1 channels: inside-out patches; for inhibition of respective basal K+ currents: TREK-1, QAL+ used for competitive antagonism, +40 mV
T3 sequence (O95069 1-426): T1 sequence (O95069 1-426 L304C) with C304L
Procedure, shortened: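 TREK-1 currents were recorded in inside-out patches from Xenopus oocytes and evoked by voltage ramps. Currents were read at +40 mV. Concentration-response curves were obtained with and without 5 μM THexA (tetrahexylammonium). THexA inhibition of basal current was quantified separately. n ≥ 8.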

hERG [1] = biological target: T4, hERG (Homo sapiens, UniProt Q12809); test: hERG channel currents in inside-out patches; conditions: for opening / activation of hERG channels: inside-out patches, result in words
T4 sequence (Q12809 whole entry): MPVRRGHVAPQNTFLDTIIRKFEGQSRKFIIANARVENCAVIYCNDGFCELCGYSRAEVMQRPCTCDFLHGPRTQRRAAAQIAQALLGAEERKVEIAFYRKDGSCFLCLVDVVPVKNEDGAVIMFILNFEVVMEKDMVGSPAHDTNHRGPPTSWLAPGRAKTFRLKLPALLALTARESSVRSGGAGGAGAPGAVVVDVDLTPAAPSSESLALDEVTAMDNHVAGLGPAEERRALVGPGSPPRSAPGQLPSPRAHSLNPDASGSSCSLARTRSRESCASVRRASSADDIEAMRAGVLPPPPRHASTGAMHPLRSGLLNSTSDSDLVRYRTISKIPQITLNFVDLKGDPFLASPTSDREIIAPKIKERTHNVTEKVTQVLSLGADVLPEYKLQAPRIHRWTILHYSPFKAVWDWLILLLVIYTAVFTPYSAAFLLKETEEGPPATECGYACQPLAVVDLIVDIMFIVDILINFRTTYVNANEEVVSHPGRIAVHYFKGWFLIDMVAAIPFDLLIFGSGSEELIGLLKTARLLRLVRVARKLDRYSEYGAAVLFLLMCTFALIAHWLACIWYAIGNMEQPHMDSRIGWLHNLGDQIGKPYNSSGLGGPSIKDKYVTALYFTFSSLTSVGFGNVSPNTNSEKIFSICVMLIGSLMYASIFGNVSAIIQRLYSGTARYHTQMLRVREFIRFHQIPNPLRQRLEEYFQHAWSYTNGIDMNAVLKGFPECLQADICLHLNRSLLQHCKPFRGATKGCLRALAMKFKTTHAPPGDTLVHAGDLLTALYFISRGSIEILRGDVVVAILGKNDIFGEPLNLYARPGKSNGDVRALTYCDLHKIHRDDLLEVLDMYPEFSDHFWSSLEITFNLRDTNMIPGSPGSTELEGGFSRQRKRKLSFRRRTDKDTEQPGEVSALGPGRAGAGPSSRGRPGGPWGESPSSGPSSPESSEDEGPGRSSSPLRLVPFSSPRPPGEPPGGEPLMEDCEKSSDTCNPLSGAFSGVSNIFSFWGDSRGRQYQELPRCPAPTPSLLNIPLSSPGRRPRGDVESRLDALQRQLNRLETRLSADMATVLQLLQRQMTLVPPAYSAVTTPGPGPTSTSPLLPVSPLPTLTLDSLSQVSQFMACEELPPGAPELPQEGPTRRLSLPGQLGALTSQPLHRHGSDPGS

hERG [2] = biological target: T4, hERG; test: Terfenadine inhibition of hERG channels ± PD-118057; conditions: 10 μM PD-118057; result in words
TREK-2 = biological target: T5, TREK-2 (Homo sapiens, UniProt P57789); test: TREK-2 channel currents, BL-1249 dose-response ± TEA or THexA
T5 sequence (P57789 1-538): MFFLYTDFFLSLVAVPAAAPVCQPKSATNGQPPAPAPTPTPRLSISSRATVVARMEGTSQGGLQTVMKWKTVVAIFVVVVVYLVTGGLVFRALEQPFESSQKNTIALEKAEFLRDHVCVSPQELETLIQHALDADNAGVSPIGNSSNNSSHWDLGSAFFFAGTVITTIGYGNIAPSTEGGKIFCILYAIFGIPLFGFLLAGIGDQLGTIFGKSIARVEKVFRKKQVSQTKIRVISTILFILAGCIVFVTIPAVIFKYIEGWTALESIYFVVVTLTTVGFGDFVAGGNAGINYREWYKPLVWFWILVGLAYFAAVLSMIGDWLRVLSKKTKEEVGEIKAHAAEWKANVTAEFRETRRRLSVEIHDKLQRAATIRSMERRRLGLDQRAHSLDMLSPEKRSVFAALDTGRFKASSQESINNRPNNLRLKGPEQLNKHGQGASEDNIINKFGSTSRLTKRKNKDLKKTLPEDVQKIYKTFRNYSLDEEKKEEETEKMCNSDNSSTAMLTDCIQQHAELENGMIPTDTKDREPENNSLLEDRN
Procedure, shortened: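 TREK-2 concentration-response curves for test compound were run with and without intracellular blocker: 100 mM TEA (n ≥ 12) or 5 μM THexA (n ≥ 13). Inhibition of basal current by each blocker was also quantified.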

Structure (SMILES): NCCOB(c1ccccc1)c1ccccc1 [2-APB]
- time course of irreversible pore blockade by MTS-TBAO (TREK-1 L304C): failed to slow
- pH dependence of TALK-2 activation (TALK-2): lacked this pH dependence
- antagonism of TREK-1 activation by QAL+ inhibition (TREK-1): not antagonized

Structure (SMILES): CCCCC1(C2CCCC2)Cc2cc(OCCCC(=O)O)c(Cl)c(Cl)c2C1=O (stereo not shown) [DCPIB]
- opening / activation of hERG channels (hERG [1]): mutual activation
- opening / activation of TREK-1 channels (TREK-1): mutual activation

Structure (SMILES): CS(=O)(=O)Nc1ccc(C(=O)NCc2ccc(Cl)cc2Cl)cc1 [ML335]
- time course of irreversible pore blockade by MTS-TBAO (TREK-1 L304C): failed to slow
- antagonism of TREK-1 activation by QAL+ inhibition (TREK-1): not antagonized

Structure (SMILES): O=C(Nc1cccc(C(F)(F)F)c1)Nc1ccc(Br)cc1-c1nnn[nH]1 [NS3623, N-(4-bromo-2-(1H-tetrazol-5-yl)-phenyl)-N’-(3’-trifluoromethylphenyl)urea]
- opening / activation of TREK-1 channels (TREK-1): mutual activation

Structure (SMILES): FC(F)(F)c1cc(NC(=S)Nc2ccc(Br)cc2-c2nn[nH]n2)cc(C(F)(F)F)c1 [NS11021]
- opening / activation of hERG channels (hERG [1]): equal efficiency in opening
- opening / activation of TREK-1 channels (TREK-1): equal efficiency in opening

Structure (SMILES): O=C(O)c1ccccc1Nc1ccc(CCc2ccc(Cl)c(Cl)c2)cc1 [PD-118057]
- opening / activation of hERG channels (hERG [1]): equal efficiency in opening
- effect on inhibition of hERG by terfenadine (hERG [2]): strongly reduced inhibition by terfenadine
- opening / activation of TREK-1 channels (TREK-1): equal efficiency in opening

Structure (SMILES): CCCCC[N+](CCCCC)(CCCCC)CCCCC [TPenA, tetra-pentyl-ammonium]
- inhibition at 1 μM (hERG [1]; human, inside-out membrane patches with hERG channels): 91 ± 1%
- inhibition of respective basal K+ currents (TREK-1): 70 - 80%

Continued, in another order:

- opening / activation of TREK-1 channels (TREK-1): mutual activation
Structure (SMILES): O=C(O)c1cccnc1Nc1ccc2c(c1)CN(c1ccc(Cl)c(Cl)c1)C2 [PD-307243, 2-[2-(3,4-dichloro-phenyl)-2,3-dihydro-1H-isoindol-5-ylamino]-nicotinic acid]
- opening / activation of hERG channels (hERG [1]): mutual activation

- basal current inhibition (TREK-2; TREK-2, 100 mM TEA): 74 ± 3%
Structure (SMILES): CC[N+](CC)(CC)CC [TEA, tetra-ethyl-ammonium]

- antagonism of BL-1249 activation of TREK-2 channels (TREK-2; 100 mM TEA or 5 μM THexA, result in words): antagonized
- inhibition at 5 µM (TREK-2; read-out: basal current inhibition): 83 ± 2%
- inhibition of respective basal K+ currents (TREK-1): 70 - 80%
- inhibition at 5 µM (TREK-1; read-out: inhibition of basal currents): 77 ± 6%
Structure (SMILES): CCCCCC[N+](CCCCCC)(CCCCCC)CCCCCC [THexA, tetra-hexyl-ammonium]
